Measured values taken from ChEMBL document CHEMBL2417552, “Screen of pseudopeptidic inhibitors of human sirtuins 1-3: two lead compounds with antiproliferative effects in cancer cells” (J Med Chem, 2013).
Calls of active or inactive are those of the source. No cut-off for these calls is given here.

What was measured:
[1] = test system: MCF7; assay: Cell cycle arrest in human MCF7 cells assessed as accumulation at G2 phase at 100 uM after 18 hrs by propidium iodide staining-based FACS flow cytometric analysis (reference value: 14.7%); assay type: functional
[2] = molecular target: T1, NAD-dependent protein deacetylase sirtuin-2 (Homo sapiens, UniProt Q8IXJ6); assay: Inhibition of human recombinant GST-tagged SIRT2 using KI179 as substrate preincubated for 5 mins followed by enzyme addition measured after 1 hr by fluorescence assay
T1 sequence (Q8IXJ6 whole entry): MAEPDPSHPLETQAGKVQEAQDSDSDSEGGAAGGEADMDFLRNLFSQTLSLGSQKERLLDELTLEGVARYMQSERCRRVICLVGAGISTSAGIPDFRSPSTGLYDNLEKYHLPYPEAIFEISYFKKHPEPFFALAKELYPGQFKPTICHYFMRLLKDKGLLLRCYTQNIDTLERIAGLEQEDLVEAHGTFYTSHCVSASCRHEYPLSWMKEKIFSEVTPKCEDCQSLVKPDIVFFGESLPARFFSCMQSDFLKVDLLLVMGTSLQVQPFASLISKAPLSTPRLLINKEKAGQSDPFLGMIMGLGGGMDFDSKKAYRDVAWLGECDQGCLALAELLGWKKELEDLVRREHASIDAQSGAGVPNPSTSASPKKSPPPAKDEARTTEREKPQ
Outline: (§1)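 Fluor de Lys deacetylation assay. […] Mix preincubated 5 min at room temperature, started with enzyme, run 1 h at 37°C. Developer with 2 mM nicotinamide then added for 45 min at 37°C before fluorescence reading.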

[3] = test system: MCF7; assay: Growth inhibition of human MCF7 cells at >= 50 uM after 72 hrs by sulforhodamine B assay
[4] = Cytotoxicity against human ARPE19 cells at 20 uM by LDH assay; assay type: cell-based; details: arpe-19, 20 µM
[5] = molecular target: T2, NAD-dependent protein deacetylase sirtuin-1 (Homo sapiens) (UniProt Q96EB6); details: at 50 µM
T2 sequence (whole entry): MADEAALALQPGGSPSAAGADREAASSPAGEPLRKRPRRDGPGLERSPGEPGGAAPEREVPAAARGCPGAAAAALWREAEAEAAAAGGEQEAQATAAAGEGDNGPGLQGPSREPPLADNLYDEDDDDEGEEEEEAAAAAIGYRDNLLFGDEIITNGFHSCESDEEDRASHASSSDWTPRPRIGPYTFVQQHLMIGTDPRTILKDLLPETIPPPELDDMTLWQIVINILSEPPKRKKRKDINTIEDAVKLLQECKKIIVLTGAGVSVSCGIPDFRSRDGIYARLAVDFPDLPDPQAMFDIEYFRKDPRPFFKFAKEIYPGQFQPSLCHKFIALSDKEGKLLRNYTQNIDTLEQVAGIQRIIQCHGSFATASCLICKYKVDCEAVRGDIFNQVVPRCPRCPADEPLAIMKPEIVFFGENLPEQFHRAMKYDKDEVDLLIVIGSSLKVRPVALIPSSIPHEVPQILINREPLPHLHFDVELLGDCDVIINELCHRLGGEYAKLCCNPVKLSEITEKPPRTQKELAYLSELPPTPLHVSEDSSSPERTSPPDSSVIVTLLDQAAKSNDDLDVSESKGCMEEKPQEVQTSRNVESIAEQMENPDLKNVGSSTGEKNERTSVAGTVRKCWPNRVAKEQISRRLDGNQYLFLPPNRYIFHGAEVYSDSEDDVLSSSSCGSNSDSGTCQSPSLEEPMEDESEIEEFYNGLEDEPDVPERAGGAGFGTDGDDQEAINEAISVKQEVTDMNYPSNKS

[6] = test system: MCF7; assay: Cytotoxicity against human MCF7 cells assessed as cell death at 100 uM after 18 hrs by propidium iodide staining-based FACS flow cytometric analysis; assay type: functional
[7] = molecular target: T3, NAD-dependent protein deacetylase sirtuin-1 (Homo sapiens, UniProt Q96EB6); assay: Inhibition of human recombinant GST-tagged SIRT1 using KI177 as substrate preincubated for 5 mins followed by enzyme addition measured after 1 hr by fluorescence assay; outline: as §1
T3 sequence (Q96EB6 whole entry): T2 sequence (whole entry)

[8] = test system: MCF7; assay: Cytotoxicity against human MCF7 cells at 50 uM by LDH assay; assay type: functional, cell-based
[9] = test system: MCF7; assay: Cell cycle arrest in human MCF7 cells assessed as accumulation at S phase at 100 uM after 18 hrs by propidium iodide staining-based FACS flow cytometric analysis (reference value: 12.6%); assay type: functional
[10] = test system: MCF7; assay: Effect on alpha-tubulin acetylation in human MCF7 cells at 50 uM after 6 to 18 hrs by Western blotting analysis; assay type: functional, cell-based
Outline: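 MCF-7 cells seeded 24 h ahead, treated for 6 or 18 h, then lysed in M-PER. Lysates run on SDS-PAGE, transferred to nitrocellulose and probed with mouse monoclonal anti-acetylated α-tubulin and anti-total α-tubulin. Detection with peroxidase anti-mouse secondary and ECL Plus.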

[11] = test system: A549; assay: Growth inhibition of human A549 cells at >= 50 uM after 48 hrs by sulforhodamine B assay; assay type: functional, cell-based
[12] = molecular target: T2, NAD-dependent protein deacetylase sirtuin-1 (Homo sapiens); assay: Inhibition of SIRT1 in etoposide-induced human SH-SY5Y cells assessed as increase in p53 acetylation at Lys382 at 20 uM after 5 hrs by Western blotting analysis; assay type: cell-based
Outline: (§2)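 ARPE-19 or SH-SY5Y cells seeded 24 h ahead, then given 20 μM compound and 100 μM etoposide together for 5 h before harvest. Acetylated p53 detected by Western blot. Mean ± SEM of 2 independent experiments.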

[13] = test system: MCF7; assay: Cell cycle arrest in human MCF7 cells assessed as accumulation at G1 phase at 100 uM after 18 hrs by propidium iodide staining-based FACS flow cytometric analysis (reference value: 67.6%); assay type: functional
[14] = molecular target: T4, NAD-dependent protein deacetylase sirtuin-3, mitochondrial (Homo sapiens, UniProt Q9NTG7); assay: Inhibition of human recombinant His-tagged SIRT3 using KI179 as substrate preincubated for 5 mins followed by enzyme addition measured after 1 hr by fluorescence assay
T4 sequence (Q9NTG7 whole entry): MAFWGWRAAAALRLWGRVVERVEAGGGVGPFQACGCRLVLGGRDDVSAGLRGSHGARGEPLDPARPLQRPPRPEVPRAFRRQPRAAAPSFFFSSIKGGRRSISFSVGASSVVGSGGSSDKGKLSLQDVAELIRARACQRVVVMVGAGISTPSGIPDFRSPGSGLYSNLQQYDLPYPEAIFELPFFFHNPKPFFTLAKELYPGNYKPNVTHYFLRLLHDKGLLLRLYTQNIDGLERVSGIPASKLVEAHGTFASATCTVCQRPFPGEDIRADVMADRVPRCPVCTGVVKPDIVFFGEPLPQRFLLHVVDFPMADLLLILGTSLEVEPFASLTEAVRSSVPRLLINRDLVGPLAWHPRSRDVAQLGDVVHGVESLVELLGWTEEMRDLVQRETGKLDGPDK

[15] = molecular target: T2, NAD-dependent protein deacetylase sirtuin-1 (Homo sapiens); assay: Inhibition of SIRT1 in etoposide-induced human ARPE19 cells assessed as increase in p53 acetylation at Lys382 at 20 uM after 5 hrs by Western blotting analysis; assay type: cell-based; outline: as §2
[16] = test system: A549; assay: Cell cycle arrest in human A549 cells assessed as accumulation at G2 phase at 100 uM after 18 hrs by propidium iodide staining-based FACS flow cytometric analysis (reference value: 19.4%); assay type: functional
[17] = Cytotoxicity against human SH-SY5Y cells at 20 uM by LDH assay; assay type: cell-based

IC50 [2]: 2.53 µM
inhibition [5]: 97%
IC50 [7]: 0.89 µM
inhibition [12]: Active
IC50 [14]: 8.35 µM
inhibition [15]: Active
Compound: COc1ccc(C(=O)CNC(=O)[C@H](CCCCNC(C)=S)NC(=O)OCc2ccccc2)cc1
Activity [1]: 8.7%
growth inhibition (GI) [3]: Active
Activity [4]: Non-toxic
Activity [6]: inactive
Activity [8]: inactive
Activity [9]: 5.8%
Activity [10]: inactive
growth inhibition (GI) [11]: Active
Activity [13]: 80.5%
Activity [16]: 9.4%
Activity [17]: Non-toxic
